From ChEMBL document CHEMBL2086368, “Sulfonilamidothiopyrimidone and thiopyrimidone derivatives as selective COX-2 inhibitors: synthesis, biological evaluation, and docking studies” (Eur J Med Chem, 2012)
Active and inactive are the calls of the source. The rule behind the calls is not given here.

Legend:
PBL [1] = assay: Cytotoxicity against IL2-stimulated human PBL assessed as cell death at 10 uM after 24 hrs by MTT assay; type: cell-based
Procedure, shortened: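 IL-2-treated human PBLs given 1, 10 or 50 (micromolar) test agent for 24 h. Viability read by MTT (0.15 mg/ml, 4 h, 37 °C) reduction to formazan, absorbance at 570 nm with 655 nm reference. DMSO served as cell-death control.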

PBL [2] = assay: Inhibition of COX2 expression in PMA-Ion-stimulated human PBL at 5 uM after 20 hrs by Western blot analysis; type: functional, cell-based
Procedure, shortened: (§1)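 PBLs treated with PMA 15 ng/ml plus ionomycin, alone or with inhibitor, for 20 h at 37 °C; NS398 as inhibition control. Lysates quantified by BCA, resolved on 10% SDS-PAGE, semidry-blotted to PVDF, probed with rabbit anti-human COX-2 (1:500) and anti-α-tubulin loading control, ECL detection.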

PBL [3] = assay: Inhibition of COX2 expression in PMA-Ion-stimulated human PBL at 10 uM after 20 hrs by Western blot analysis; type: functional, cell-based; procedure, shortened: as §1
[4] = molecular target: Prostaglandin G/H synthase 2 (Ovis aries) (UniProt P79208); conditions: at 5 nM
PBL [5] = assay: Antiproliferative activity against human PBL assessed as incorporation of BrdU at 10 uM after 2 to 24 hrs; type: cell-based
Procedure, shortened: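 Human PBLs in RPMI 1640 with 10% heat-inactivated FCS, 1% penicillin/streptomycin, 2 mM L-glutamine, stimulated with PHA and 60 U/ml IL-2; exposed to test agent for 24 h at 37 °C, 5% CO2. DNA synthesis read by immunochemical detection of incorporated BrdU after partial DNA denaturation.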

[6] = molecular target: T1, Prostaglandin G/H synthase 2 (Homo sapiens) (UniProt P35354); assay: Inhibition of COX2-mediated PGE2 production in PMA-Ion-stimulated human PBL at 10 uM after 24 hrs by ELISA
T1 sequence (whole entry): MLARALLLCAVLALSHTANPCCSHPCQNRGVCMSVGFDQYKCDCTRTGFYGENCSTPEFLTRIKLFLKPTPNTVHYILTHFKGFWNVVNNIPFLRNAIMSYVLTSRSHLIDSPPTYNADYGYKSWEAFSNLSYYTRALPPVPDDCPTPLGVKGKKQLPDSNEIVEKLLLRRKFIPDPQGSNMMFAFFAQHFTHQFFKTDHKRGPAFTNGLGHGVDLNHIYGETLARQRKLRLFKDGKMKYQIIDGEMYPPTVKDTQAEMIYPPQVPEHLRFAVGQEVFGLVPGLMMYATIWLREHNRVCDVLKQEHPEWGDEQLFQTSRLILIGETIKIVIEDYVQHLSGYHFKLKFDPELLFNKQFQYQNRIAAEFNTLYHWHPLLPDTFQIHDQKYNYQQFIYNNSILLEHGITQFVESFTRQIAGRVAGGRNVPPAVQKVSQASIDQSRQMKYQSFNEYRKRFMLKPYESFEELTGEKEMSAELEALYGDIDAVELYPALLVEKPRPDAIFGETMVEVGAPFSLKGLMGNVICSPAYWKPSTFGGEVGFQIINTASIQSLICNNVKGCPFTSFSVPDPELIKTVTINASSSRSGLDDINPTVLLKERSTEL

[7] = molecular target: T1, Prostaglandin G/H synthase 2 (Homo sapiens); assay: Increase of COX2-mediated PGE2 production in PMA-Ion-stimulated human PBL at 10 uM after 24 hrs by ELISA relative to control
[8] = molecular target: T1, Prostaglandin G/H synthase 2 (Homo sapiens); assay: Increase of COX2-mediated PGE2 production in PMA-Ion-stimulated human PBL at 10 uM after 24 hrs by ELISA

Chain of Prostaglandin G/H synthase 2 (Ovis aries) (P79208 whole entry, looked up): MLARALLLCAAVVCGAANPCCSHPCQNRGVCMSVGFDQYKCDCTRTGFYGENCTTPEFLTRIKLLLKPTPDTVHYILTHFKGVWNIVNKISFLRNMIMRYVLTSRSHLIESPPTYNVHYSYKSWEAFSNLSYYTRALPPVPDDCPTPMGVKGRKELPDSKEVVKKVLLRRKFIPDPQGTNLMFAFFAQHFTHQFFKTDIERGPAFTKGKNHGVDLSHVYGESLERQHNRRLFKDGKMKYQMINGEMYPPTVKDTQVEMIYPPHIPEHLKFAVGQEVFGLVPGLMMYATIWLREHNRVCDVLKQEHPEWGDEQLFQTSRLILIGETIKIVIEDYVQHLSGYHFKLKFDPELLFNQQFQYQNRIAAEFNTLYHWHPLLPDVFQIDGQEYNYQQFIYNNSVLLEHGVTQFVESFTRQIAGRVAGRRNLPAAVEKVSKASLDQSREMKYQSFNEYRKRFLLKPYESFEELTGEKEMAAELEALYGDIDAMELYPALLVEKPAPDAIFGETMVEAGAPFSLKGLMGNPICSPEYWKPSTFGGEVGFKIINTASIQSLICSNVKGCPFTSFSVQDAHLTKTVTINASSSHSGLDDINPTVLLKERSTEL

Compound | Activity (PBL [1]) | inhibition [6] | further results
CS(=O)(=O)Nn1c(Sc2ccc([N+](=O)[O-])cc2[N+](=O)[O-])nc2sc3c(c2c1=O)CCCC3 | Non-toxic | – | –
Nn1c(SC(C(=O)O)c2ccccc2)nc2c([nH]c3ccccc32)c1=O (configuration not stated) | Non-toxic | – | –
CC(Sc1nc2c(sc3ccccc32)c(=O)n1N)C(=O)O (configuration not stated) | Non-toxic | – | –
CS(=O)(=O)Nc1ccc([N+](=O)[O-])cc1OC1CCCCC1 | – | – | inhibition (PBL [2]): Active
CS(=O)(=O)Nn1c(Sc2ccc([N+](=O)[O-])cc2)nc2sc(-c3ccccc3)cc2c1=O | Non-toxic | 20% | inhibition (PBL [3]): Active; inhibition [4]: 50%; Activity (PBL [5]): Non-toxic
CS(=O)(=O)Nn1c(Sc2ccccc2[N+](=O)[O-])nc2sc(-c3ccccc3)cc2c1=O | Non-toxic | 20% | inhibition (PBL [3]): Active; inhibition [4]: 50%; Activity (PBL [5]): Non-toxic
CS(=O)(=O)Nn1c(Sc2ccc(F)cc2F)nc2sc(-c3ccccc3)cc2c1=O | Non-toxic | > 50% | inhibition (PBL [3]): Active; inhibition [4]: 50%; Activity (PBL [5]): Non-toxic
CS(=O)(=O)Nn1c(SC2CCCCC2)nc2sc(-c3ccccc3)cc2c1=O | Non-toxic | – | fold change (FC) [7]: 2.9
CS(=O)(=O)Nn1c(Sc2ccccc2C(=O)O)nc2sc(-c3ccccc3)cc2c1=O | Non-toxic | 20% | inhibition (PBL [3]): Active; inhibition [4]: 50%; Activity (PBL [5]): Non-toxic
CS(=O)(=O)Nn1c(Sc2ccccc2C(=O)O)nc2ccsc2c1=O | Non-toxic | – | Activity [8]: Active
Cc1sc2nc(SC3CCCCC3)n(NS(C)(=O)=O)c(=O)c2c1C | Non-toxic | – | Activity [8]: Active
O=c1c2sc3ccccc3c2nc2n1N=C(c1ccccc1)CS2 | Non-toxic | inactive | –
COc1ccc(C2=Nn3c(nc4sc(-c5ccccc5)cc4c3=O)SC2)cc1 | Non-toxic | inactive | –
O=C1Nn2c(nc3c(sc4ccccc43)c2=O)SC1c1ccccc1 (configuration not stated) | Non-toxic | – | Activity [8]: Active
CCc1nn2c(=O)c3cc(-c4ccccc4)sc3nc2s1 | Non-toxic | – | –
